The values below come from ChEMBL document CHEMBL2046324, “Synthesis and biological evaluation of 1-arylsulfonyl-5-(N-hydroxyacrylamide)indoles as potent histone deacetylase inhibitors with antitumor activity in vivo” (J Med Chem, 2012).

Bounds are passed on as bounds.

The target in assay [1] is T1, Protein deacetylase HDAC6 (Homo sapiens, UniProt Q9UBN7).
T1 sequence (Q9UBN7 whole entry): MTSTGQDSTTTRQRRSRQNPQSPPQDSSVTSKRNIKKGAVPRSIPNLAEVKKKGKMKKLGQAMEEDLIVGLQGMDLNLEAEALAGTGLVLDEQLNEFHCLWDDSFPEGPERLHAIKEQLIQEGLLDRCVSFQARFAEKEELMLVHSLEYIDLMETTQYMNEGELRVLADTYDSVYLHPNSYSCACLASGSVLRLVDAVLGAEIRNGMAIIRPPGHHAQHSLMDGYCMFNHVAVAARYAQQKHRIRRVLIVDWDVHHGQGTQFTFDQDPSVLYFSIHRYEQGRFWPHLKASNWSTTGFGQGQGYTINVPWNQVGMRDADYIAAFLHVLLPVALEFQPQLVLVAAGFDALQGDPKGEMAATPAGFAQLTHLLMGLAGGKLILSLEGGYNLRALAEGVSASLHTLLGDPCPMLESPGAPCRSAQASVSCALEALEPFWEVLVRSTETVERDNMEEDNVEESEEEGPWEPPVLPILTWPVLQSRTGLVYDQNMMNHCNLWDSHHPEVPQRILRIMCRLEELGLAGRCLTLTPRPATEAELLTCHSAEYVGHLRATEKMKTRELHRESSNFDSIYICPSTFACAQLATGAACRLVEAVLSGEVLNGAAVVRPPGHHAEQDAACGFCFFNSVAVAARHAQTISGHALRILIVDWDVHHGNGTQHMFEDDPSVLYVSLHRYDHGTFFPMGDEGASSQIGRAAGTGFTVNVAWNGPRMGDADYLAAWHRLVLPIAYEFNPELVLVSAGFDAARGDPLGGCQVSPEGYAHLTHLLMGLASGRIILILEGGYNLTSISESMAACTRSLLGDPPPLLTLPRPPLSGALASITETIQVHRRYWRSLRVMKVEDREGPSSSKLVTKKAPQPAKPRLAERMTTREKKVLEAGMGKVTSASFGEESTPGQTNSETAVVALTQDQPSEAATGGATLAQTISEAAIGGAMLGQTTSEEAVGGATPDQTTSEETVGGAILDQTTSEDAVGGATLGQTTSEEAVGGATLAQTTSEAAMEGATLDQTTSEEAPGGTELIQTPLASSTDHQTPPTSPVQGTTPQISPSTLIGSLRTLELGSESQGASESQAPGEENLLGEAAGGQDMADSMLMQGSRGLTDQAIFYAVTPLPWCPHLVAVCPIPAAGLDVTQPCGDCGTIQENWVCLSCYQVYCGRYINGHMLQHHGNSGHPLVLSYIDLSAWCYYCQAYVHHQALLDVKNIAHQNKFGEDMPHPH
Description: Inhibition of human recombinant HDAC6 after 30 mins by fluorometric assay.

Another assay concerns the target Histone deacetylase 2 (Homo sapiens, UniProt Q92769). Put plainly: Inhibition of human recombinant HDAC2 after 30 mins by fluorometric assay.
The next assay relates to PC-3. Description: cells. Format: functional. As to conditions: Homo sapiens, PC-3, 48 h.
For a further assay, the target named is Histone deacetylase 1 (Homo sapiens, UniProt Q13547). Put plainly: Inhibition of human recombinant HDAC1 after 30 mins by fluorometric assay.
Sequence of Histone deacetylase 1 (Q13547 whole entry): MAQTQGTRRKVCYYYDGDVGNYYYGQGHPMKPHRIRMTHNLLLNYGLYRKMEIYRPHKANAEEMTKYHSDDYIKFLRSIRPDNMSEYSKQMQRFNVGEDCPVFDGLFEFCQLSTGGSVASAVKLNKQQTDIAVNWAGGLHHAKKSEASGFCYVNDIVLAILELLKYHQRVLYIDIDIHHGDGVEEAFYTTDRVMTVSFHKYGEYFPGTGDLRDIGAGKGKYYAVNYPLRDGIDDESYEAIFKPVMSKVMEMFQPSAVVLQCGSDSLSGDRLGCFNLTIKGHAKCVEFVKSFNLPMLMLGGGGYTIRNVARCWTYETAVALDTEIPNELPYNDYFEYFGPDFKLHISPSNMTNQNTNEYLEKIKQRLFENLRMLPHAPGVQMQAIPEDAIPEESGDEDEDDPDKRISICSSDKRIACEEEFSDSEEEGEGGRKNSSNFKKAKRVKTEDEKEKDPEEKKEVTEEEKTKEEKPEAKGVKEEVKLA
In a further assay the test system is MDA-MB-231. Description: cells. Format: functional. The following applies: Homo sapiens, MDA-MB-231, 48 h.
Another assay can be described thus: cells. Format: functional, Hep 3B2. The following applies: Homo sapiens, Hep3B, 48 h.
Another assay has as its system A549. Put plainly: Growth inhibition of human A549 cells after 48 hrs by SRB assay. The format is functional. An outline of the steps: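 A549 cells were grown in RPMI 1640 with 10% FBS and 2 mM glutamine at 37 °C in 5% CO₂, then seeded in medium with 5% FBS. A 24 h TCA-fixed plate gave T₀. Cells were exposed to compound or DMSO for 48 h, fixed with 10% TCA and stained with 0.4% SRB; bound dye was solubilized in 10 mM Tris and read at 515 nm. GI₅₀ was the concentration halving net protein increase. At least three independent experiments.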
For orientation: Sulforhodamine B stains cellular protein and so reports cell mass.

In a further assay the target is Histone deacetylase. Description: Inhibition of HDAC in human HeLa cell nuclear extract after 30 mins by fluorescence microplate reader. Format: protein assay.
For another assay, the species on record is Homo sapiens. Description: Selectivity ratio of IC50 for human HDAC1 to IC50 for human HDAC6.

Sequence of Histone deacetylase 2 (Q92769 whole entry): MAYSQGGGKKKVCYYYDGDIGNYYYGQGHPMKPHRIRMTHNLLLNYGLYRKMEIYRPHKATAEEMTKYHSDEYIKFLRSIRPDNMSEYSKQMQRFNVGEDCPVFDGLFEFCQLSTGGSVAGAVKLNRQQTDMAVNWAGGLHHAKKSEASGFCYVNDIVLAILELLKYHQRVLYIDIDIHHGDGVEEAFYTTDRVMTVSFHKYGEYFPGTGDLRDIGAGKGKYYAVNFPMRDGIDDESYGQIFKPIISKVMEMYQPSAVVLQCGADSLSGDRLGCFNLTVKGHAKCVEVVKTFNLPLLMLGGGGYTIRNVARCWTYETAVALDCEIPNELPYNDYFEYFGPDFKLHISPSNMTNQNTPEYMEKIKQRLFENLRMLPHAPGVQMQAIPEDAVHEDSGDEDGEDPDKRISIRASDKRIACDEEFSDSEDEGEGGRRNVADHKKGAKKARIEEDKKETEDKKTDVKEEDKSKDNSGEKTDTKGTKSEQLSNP

As a reminder, the IC50 is the midpoint of a concentration-inhibition curve. A word on the GI50: it is the concentration at which growth is held to half of that of the control. In the case of `O=C(/C=C/c1ccc2c(ccn2S(=O)(=O)c2ccc([N+](=O)[O-])cc2)c1)NO`, the half-inhibitory concentration (IC50) came out at 18.3 nM in [1], 189 nM on Histone deacetylase 2, 69.9 nM on Histone deacetylase 1 and 12.6 nM against Histone deacetylase. Also, the GI50 in the assay on PC-3 came to 850 nM; in the assay with MDA-MB-231, 750 nM; in “cells”, 560 nM; in the assay on A549 (Homo sapiens, A549, 48 h), 1210 nM.
With `O=C(/C=C/c1ccc2c(ccn2C(=O)c2ccccc2)c1)NO`, the GI50 was 2320 nM in the assay with PC-3; 3180 nM in the assay on MDA-MB-231; 2400 nM in “cells”; 5800 nM in the assay with A549 (Homo sapiens, A549, 48 h). Besides, the half-inhibitory concentration (IC50) at Histone deacetylase worked out at 757.6 nM.
For `O=C(/C=C/c1ccc2c(ccn2-c2ccccc2)c1)NO`, in that order: 1540 nM, 1730 nM, 1320 nM, 2850 nM and 186.5 nM.
The matching figures for `O=C(NO)c1ccc2c(ccn2S(=O)(=O)c2ccccc2)c1`: 7260 nM, 5680 nM, above 10000 nM, above 10000 nM and above 1000 nM.
Consider `COc1ccc(S(=O)(=O)n2ccc3cc(/C=C/C(=O)NO)ccc32)cc1OC`, for which the IC50 in assay [1] stood at 45.4 nM; at Histone deacetylase 2, 2.3 nM; on Histone deacetylase 1, 18.1 nM; at Histone deacetylase, 9.7 nM. The concentration for 50% growth inhibition (GI50) in the assay on PC-3 is 930 nM; with MDA-MB-231, 370 nM; in “cells”, 360 nM; in the assay on A549 (Homo sapiens, A549, 48 h) it was 560 nM.
In the case of `O=C(/C=C/c1ccc2[nH]cc(S(=O)(=O)c3ccccc3)c2c1)NO`, the concentration for 50% growth inhibition (GI50) in the assay on PC-3 was 1260 nM; with MDA-MB-231, 1250 nM; in “cells”, 1270 nM; in the assay with A549 (Homo sapiens, A549, 48 h), 3330 nM. Further, the concentration for half-maximal inhibition (IC50) at Histone deacetylase is 275.2 nM.
Consider `O=C(/C=C/c1cn(S(=O)(=O)c2ccccc2)c2ccccc12)NO`, for which the GI50 in the assay with PC-3 turned out to be 5770 nM; in the assay on MDA-MB-231, 8140 nM; in the assay “cells”, 8870 nM; in the assay with A549 (Homo sapiens, A549, 48 h), 7060 nM. The molecule further registered a 50% inhibitory concentration (IC50) on Histone deacetylase above 1000 nM.
The matching figures for `O=C(/C=C/c1cccc2c1ccn2S(=O)(=O)c1ccccc1)NO`: 3670 nM, 4160 nM, 4320 nM, 6700 nM and 170.9 nM.
For `O=C(/C=C/c1ccc2[nH]ccc2c1)NO`, in that order: 4800 nM, 4370 nM, 3650 nM, 9070 nM and above 1000 nM.
`COc1ccc(S(=O)(=O)n2ccc3cc(/C=C/C(=O)NO)ccc32)cc1`: the concentration for half-maximal inhibition (IC50) in assay [1] worked out at 3.3 nM; at Histone deacetylase 2, 362 nM; on Histone deacetylase 1, 125 nM; against Histone deacetylase, 6.8 nM. Further, the GI50 in the assay on PC-3 came out at 800 nM; in the assay with MDA-MB-231, 750 nM; in the assay “cells”, 550 nM; in the assay with A549 (Homo sapiens, A549, 48 h), 1180 nM. For the same molecule, the Ratio IC50 in the assay filed under Homo sapiens is 40.
Turning to `O=C(CCc1ccc2c(ccn2S(=O)(=O)c2ccccc2)c1)NO`, the GI50 with PC-3 worked out at 2070 nM; in the assay with MDA-MB-231, 2210 nM; in the assay “cells”, 2560 nM; in the assay on A549 (Homo sapiens, A549, 48 h) it was 4040 nM. On Histone deacetylase, this molecule had a half-inhibitory concentration (IC50) of 407.5 nM.
For the molecule `O=C(/C=C/c1cccc2ccn(S(=O)(=O)c3ccccc3)c12)NO`, the concentration for 50% growth inhibition (GI50) stood at 4750 nM in the assay with PC-3; 7710 nM in the assay on MDA-MB-231; 3820 nM in “cells”; 5500 nM in the assay on A549 (Homo sapiens, A549, 48 h). The 50% inhibitory concentration (IC50) against Histone deacetylase was above 1000 nM.
On to `O=C(CCCCCCC(=O)Nc1ccccc1)NO` [VORINOSTAT], for which the GI50 with A549 worked out at 1850 nM.
As to `O=C(/C=C/c1ccc2c(ccn2Cc2ccccc2)c1)NO`, the IC50 in assay [1] was found to be 40.4 nM; at Histone deacetylase 2, 381 nM; on Histone deacetylase 1 it was 71.2 nM; against Histone deacetylase, 32.1 nM. In addition, the GI50 in the assay with PC-3 was found to be 1230 nM; in the assay on MDA-MB-231, 1180 nM; in the assay “cells”, 860 nM; with A549 (Homo sapiens, A549, 48 h), 2370 nM.
On to `O=C(/C=C/c1ccc2c(ccn2S(=O)(=O)c2ccc(F)cc2)c1)NO`, for which the IC50 in assay [1] was found to be 59.2 nM; at Histone deacetylase 2 it was 199 nM; at Histone deacetylase 1, 33.2 nM; at Histone deacetylase, 16.8 nM. Besides, the GI50 in the assay with PC-3 was 390 nM; in the assay on MDA-MB-231, 660 nM; in the assay “cells”, 640 nM; with A549 (Homo sapiens, A549, 48 h), 750 nM.
Turning to `O=C(/C=C/c1ccc2ccn(S(=O)(=O)c3ccccc3)c2c1)NO`, the GI50 was determined as 2400 nM in the assay on PC-3; 2410 nM in the assay on MDA-MB-231; 2120 nM in the assay “cells”; 5300 nM in the assay on A549 (Homo sapiens, A549, 48 h). At Histone deacetylase, this molecule gave an IC50 of 254 nM.
